Screening results (PubChem)
mIAP act = activators of mouse IAP, primary screen, biochemical, luminescence, uHTS; intestinal alkaline phosphatase [Mus musculus]; muIAP, CDP-Star luminescence, 30 min; active compounds read high; 1 = vehicle-only enzyme signal, 0 = enzyme-free wells; activation factor at 10 µM; hit rate 0.24% among 330,000; AID 2805, 2010;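 active = activation factor of at least 2 at 20 µM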
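also added = chemiluminescent substrate CDP-Star | test system = mouse IAP enzyme | signal = chemiluminescence readout | compound = DMSO-dissolved test compounds | incubation = 30 min at room temperature | benchmarks = DMSO wells, no-enzyme wells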
hIAP block = human IAP inhibitors, primary screen, biochemical, luminescence, uHTS. Intestinal-type alkaline phosphatase (Homo sapiens), P09923. purified IAP, CDP-Star luminescence, 30 min. inhibition, % at 10 µM. hit rate 0.12% among 330,000;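 active = inhibition reaching a set limit with compound at 10 µM in the primary screen, cut at about 35% in these data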;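 also: plate controls were DMSO wells with enzyme for no effect and no-enzyme buffer wells for full effect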
Target sequence (P09923 whole entry, looked up): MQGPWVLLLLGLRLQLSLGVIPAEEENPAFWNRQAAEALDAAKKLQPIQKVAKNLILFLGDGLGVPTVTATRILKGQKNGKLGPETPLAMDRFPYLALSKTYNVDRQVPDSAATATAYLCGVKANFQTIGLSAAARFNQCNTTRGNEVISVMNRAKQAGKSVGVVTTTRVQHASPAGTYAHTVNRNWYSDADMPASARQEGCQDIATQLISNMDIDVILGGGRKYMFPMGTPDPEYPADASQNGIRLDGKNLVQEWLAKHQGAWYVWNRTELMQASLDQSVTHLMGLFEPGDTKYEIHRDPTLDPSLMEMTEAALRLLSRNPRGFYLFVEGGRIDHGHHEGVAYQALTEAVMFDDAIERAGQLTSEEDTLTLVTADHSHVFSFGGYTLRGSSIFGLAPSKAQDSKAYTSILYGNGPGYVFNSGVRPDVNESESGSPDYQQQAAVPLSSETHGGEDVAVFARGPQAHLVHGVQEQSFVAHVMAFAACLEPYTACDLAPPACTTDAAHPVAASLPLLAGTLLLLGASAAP
mIAP inh = inhibitors of mouse IAP, primary screen, biochemical, luminescence, uHTS | purified mouse IAP, CDP-Star luminescence, 30 min | AID 2806, 2010 | hit rate 0.2% among 330,000 | inhibition, % at 10 µM;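 active = inhibition of at least 40% at 10 µM in the primary screen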;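 also: plate controls were DMSO with enzyme for no effect and no enzyme wells for full effect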
bIAP inhibitor = bovine intestinal alkaline phosphatase inhibitors, primary screen, selectivity assay for TNAP inhibitor project, biochemical, bovine IAP, CDP-star luminescence; purified bovine IAP, 30 min; inhibition, % at 20 µM; 190,000 tested, under 10 active;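 active = over 50% inhibition of intestinal alkaline phosphatase at 20 µM in the single-dose screen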
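test system = bovine IAP enzyme | medium = DEA buffer 100 mM, pH 9.8, with MgCl2 1.0 mM, ZnCl2 0.02 mM | detection = luminescence | dosing = single compound dose of 20 µM, 2% DMSO final | incubation = 30 min reaction at room temperature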
hIAP act = human IAP activators, primary screen, biochemical, luminescence, uHTS. hit rate 0.16% among 330,000. activation factor at 10 µM. AID 2524, 2010. Intestinal-type alkaline phosphatase (Homo sapiens), P09923. purified human IAP, CDP-Star luminescence, 30 min; active compounds read high; 1 = vehicle-only enzyme, 0 = enzyme-free background;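 active = activation factor of the enzyme at least 2-fold when tested at 20 µM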
bIAP activator = bovine intestinal alkaline phosphatase activators, primary screen, biochemical, bovine IAP, CDP-star luminescence | purified bovine IAP, 30 min; active compounds read high; fold of DMSO-control signal, blank-subtracted | hit rate 0.17% among 200,000 | alkaline phosphatase, intestinal [Bos taurus] | activation factor at 20 µM;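 active = activation factor of 2 or more at 20 µM, a signal rise over negative controls twice the positive control's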
Active calls of the source: *; i = inactive; · = no result shown. In the library only some 0.79% were active in any assay of this set; here they are far more common.

SMILES	mIAP act	hIAP block	mIAP inh	bIAP inhibitor	hIAP act	bIAP activator
CC(=O)N1c2ccc(S(=O)(=O)NCC3CCC(C(=O)Nc4cccc(C)n4)CC3)cc2CC1C (configuration not stated)	1	-9	-2	·	1.1	·
CC(=O)C[C@@H](O)CC(=O)[C@@H]1OC(=O)CCCCCCc2ccccc21	1	-10	-1	·	1.1	·
Cn1nc(CC(=O)NC2CCCCCCCCCCC2)c2ccccc2c1=O	1.1	18	-7	-129	0.82	2.3*
CSC1=C(C#N)C(c2ccccc2)C(C(C)=O)=C(C)N1 (configuration not stated)	0.99	7	1	8	0.93	0.9
CCN1C(=O)/C(=C2\C=Cc3ccccc3N2CC)SC1=S	0.59	30	41*	25	0.7	0.7
CCCn1c(N)c(C(c2ccc(C(=O)OC)cc2)N2CCN(c3ccccc3)CC2)c(=O)[nH]c1=O (configuration not stated)	1.2	-1	-18	-45	1	1.4
S=C(Nc1ccc(Oc2ccccc2)cc1)NC1CCCCC1	3.5*	4	-250	6	0.96	0.9
CC(c1ccccc1)N1CCn2c(nc3cc(NC(=O)NC4CCCCC4)ccc32)C1 (configuration not stated)	·	·	·	-150	·	2.5*
OC(c1ccccc1)c1nc2ccccc2[nH]1 (configuration not stated)	1	10	-1	·	0.9	·
CC(=O)c1cccc(NC(=O)CSc2nnnn2C2CCCC2)c1	1	-2	-2	·	1	·
COc1ccc(S(=O)(=O)N2CCOC23CCN(S(=O)(=O)c2cc(F)ccc2F)CC3)cc1	0.92	6	8	·	0.94	·
S=C(NCc1cccnc1)Nc1cc(Cl)cc(Cl)c1	2.1*	8	-109	·	0.92	·
CN(C)c1nc(NCc2ccccc2)nc(SCC(=O)Nc2ccccc2)n1	2*	3	-104	13	0.97	0.9
Cc1ccc(C(C(=O)NCC2CCCO2)N(C(=O)c2snc(C(N)=O)c2N)c2ccccc2F)o1 (configuration not stated)	0.97	4	3	·	0.96	·
O=C(NCCc1ccccc1)c1n[nH]c2ccccc12	1	19	-2	-96	0.81	2*
CCn1cc(CN2CCC(C(=O)Nc3cccc(-c4cccc(OC)c4)c3)CC2)cn1	1	-13	-1	·	1.1	·
O=C(NCc1ccccc1)c1nc2c(nnn2Cc2cccc(Cl)c2)c(=O)[nH]1	1	-26	-1	-116	1.3	2.2*
Cc1ccc(CNC(=O)C2CCCN(S(=O)(=O)c3ccc(-n4cnnn4)cc3)C2)cc1 (configuration not stated)	0.97	-18	3	·	1.2	·
CC(C)c1ccc(NC(=O)C(c2ccccc2)N2CC(=O)Nc3ccccc32)cc1 (configuration not stated)	2.1*	3	-108	-5	0.97	1.1
COc1ccc(-n2c(=O)c3ccccc3n(CC(=O)NCc3ccco3)c2=O)cc1	0.98	6	2	-10	0.94	1.1
Cn1c(=O)[nH]c(=O)c2c1nc(N1CCCCCC1)n2CCCSc1nc2ccccc2o1	1.1	-1	-9	i	1	6.8*
O=C(Nc1ccccc1-c1ccccc1)NC1CC2CCCC(C1)N2CCc1ccccc1 (configuration not stated)	2.3*	10	-131	-8	0.9	1.1
O=C(O)CCNC(=O)c1ccc(N=Nc2ccc(O)c(C(=O)O)c2)cc1	0.84	17	16	·	0.83	·
Cc1ccc(-n2cc(CN(C)Cc3ncc[nH]3)c(-c3cccc(C)c3)n2)cc1	1	-43	-4	-253	1.4	3.5*
COc1ccc(C(CCc2ccc(C)o2)NC(=O)Nc2ccc(OC)cc2OC)cc1 (configuration not stated)	2*	17	-104	-12	0.83	1.1
SMILES	mIAP act	hIAP block	mIAP inh	bIAP inhibitor	hIAP act	bIAP activator
CN(Cc1ncc[nH]1)Cc1cn(-c2ccccc2)nc1-c1ccc2c(c1)OCO2	1.1	-14	-13	·	1.1	·
CSc1ccccc1NC(=O)Nc1ccc(F)c(Cl)c1	2.3*	20	-128	1	0.81	1
CC(NC(=S)Nc1cccc(C(F)(F)F)c1)C(C)(C)C (configuration not stated)	3.7*	-17	-266	15	1.2	0.8
COC(=O)c1ccc(NC(=O)C2CC3CCC2C3)cc1 (configuration not stated)	1.1	6	-7	·	0.94	·
N#CCC(=O)NNC(=S)NC(=O)C(c1ccccc1)c1ccccc1	0.91	-53	10	-64	1.5	1.6
C=CCN1C(=O)c2ccc(C(=O)N(C)CC(=O)Nc3ccccc3Br)cc2C1=O	0.94	19	6	·	0.81	·
COc1cc(C2NC(=O)NC(C)=C2C(=O)OCC2CCCCC2)ccc1O (configuration not stated)	0.99	4	1	·	0.96	·
C/C=N/NC(=O)c1cc(Br)ccc1O	1	-23	0	-18	1.2	1.2
S=C(NCC1CCCCC1)Nc1ccc(Oc2ccccc2)cc1	3.3*	5	-226	-18	0.95	1.2
CSc1cccc(NC(=O)NCc2cccc(CNC(=O)Nc3cccc(SC)c3)c2)c1	2.1*	-34	-109	·	1.3	·
O=C(CCc1ccccc1Cl)Nc1cccc(S(=O)(=O)N2CCCC2)c1	1.2	-19	-17	·	1.2	·
CCn1c(SCc2nc3ccccc3[nH]2)nnc1-c1ccccc1OC	0.98	13	2	-133	0.87	2.3*
CN(CC(=O)Nc1ccc(F)cc1)S(=O)(=O)c1ccc2c(c1)c(=O)n(C)c(=O)n2C	0.99	-9	1	·	1.1	·
O=C(NCc1ccc(Cl)cc1Cl)C1CCN(S(=O)(=O)c2ccc3c(c2)OCCCO3)CC1	2.6*	-63	-162	19	1.6	0.8
CC(=Nc1ccc(O)cc1)c1sc2ccccc2c1O	0.87	9	13	14	0.91	0.9
N=C1C2=C3Sc4ccccc4N3CCCC2=NN1c1cccc(S(=O)(=O)O)c1	0.99	-10	1	·	1.1	·
O=C(C1CCCO1)N1CCN(C(=S)Nc2ccc(Cl)cc2)CC1 (configuration not stated)	0.96	7	4	-142	0.93	2.4*
COc1cc(C(=S)N2CCOCC2)cc(OC)c1OC(=O)c1ccc(C)cc1	0.92	-9	8	·	1.1	·
COc1cc(C(=O)NN2C(=O)NC3(CCC(C)CC3)C2=O)ccc1OC(F)F (configuration not stated)	1.1	-2	-11	·	1	·
COc1ccc(C(C)NC(=S)NC2CCCC2)cc1OC (configuration not stated)	1.1	-4	-10	10	1	0.9
S=C(Nc1cccc(Cl)c1)NC1CC2CCCC(C1)N2C1CCCC1 (configuration not stated)	2.2*	-4	-120	-1	1	1
COc1ccccc1N(C)S(=O)(=O)c1ccc(C(=O)Nc2cc(F)ccc2C)cc1	0.96	2	4	·	0.98	·
COc1ccc(OCC(=O)N2CCN(C(=O)COc3ccc(Br)cc3)CC2)cc1	0.26	11	74*	5	0.89	1
S=C(NCc1ccccc1)NCc1ccc(CNC(=S)NCc2ccccc2)cc1	3.2*	-44	-222	38	1.4	0.6
